Results taken from ChEMBL document CHEMBL1137156, “Novel substituted 4-phenyl-[1,3]dioxanes: potent and selective orexin receptor 2 (OX(2)R) antagonists” (Bioorg Med Chem Lett, 2004).

How the values were obtained:
Homo sapiens = species on record: Homo sapiens; test: Selectivity of Orexin type 2 receptor over Orexin type 1 receptor
Orexin receptor type 2 = biological target: T1, Orexin receptor type 2 (Homo sapiens, UniProt O43614); test: Binding affinity towards human orexin receptor type 2 was determined using [125I]-Orexin A as radio ligand
T1 sequence (O43614 whole entry): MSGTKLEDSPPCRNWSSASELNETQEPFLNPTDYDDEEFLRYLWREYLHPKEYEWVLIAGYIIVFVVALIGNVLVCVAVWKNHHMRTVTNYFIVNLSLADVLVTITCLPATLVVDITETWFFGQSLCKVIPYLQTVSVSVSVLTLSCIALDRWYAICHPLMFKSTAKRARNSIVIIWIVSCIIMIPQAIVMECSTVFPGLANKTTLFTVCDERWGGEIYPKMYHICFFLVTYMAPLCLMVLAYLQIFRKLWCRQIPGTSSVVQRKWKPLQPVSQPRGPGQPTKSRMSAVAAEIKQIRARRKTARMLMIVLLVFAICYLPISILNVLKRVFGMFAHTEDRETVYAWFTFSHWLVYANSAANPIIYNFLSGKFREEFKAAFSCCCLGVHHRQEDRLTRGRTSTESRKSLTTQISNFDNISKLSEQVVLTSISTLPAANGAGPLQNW

[1] = biological target: T2, Orexin/Hypocretin receptor type 1 (Homo sapiens, UniProt O43613); test: Binding affinity towards human orexin receptor type 1 was determined using [125I]-Orexin A as radio ligand
T2 sequence (O43613 whole entry): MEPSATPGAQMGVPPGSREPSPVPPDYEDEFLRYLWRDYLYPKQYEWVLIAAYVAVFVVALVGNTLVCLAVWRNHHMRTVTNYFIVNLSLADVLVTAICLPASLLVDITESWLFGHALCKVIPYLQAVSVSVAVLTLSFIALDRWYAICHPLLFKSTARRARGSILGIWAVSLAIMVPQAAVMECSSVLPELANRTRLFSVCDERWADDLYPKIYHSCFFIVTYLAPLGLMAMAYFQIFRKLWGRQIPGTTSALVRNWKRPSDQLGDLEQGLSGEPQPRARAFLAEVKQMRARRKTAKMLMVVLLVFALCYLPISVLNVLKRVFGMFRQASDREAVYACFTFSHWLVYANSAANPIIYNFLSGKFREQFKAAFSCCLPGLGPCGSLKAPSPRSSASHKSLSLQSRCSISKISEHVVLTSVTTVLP
In short: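 Clonal CHO-K1 cells expressing the orexin receptor, grown adherent on poly-D-lysine-coated plates. Binding in Dulbecco's PBS with 0.1% w/v BSA, 10⁵ cpm ¹²⁵I-orexin A (2200 Ci/mmol) plus test compound, 90-120 min at room temperature. Wells washed with iced buffer, then scintillation counted. Ki with 95% confidence intervals from N = 3 assays.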

[2] = biological target: T3, Orexin receptor type 2 (Homo sapiens) (UniProt O43614); test: Antagonistic activity towards intracellular calcium levels in cells expressing Orexin receptor type 2; type: functional, cell-based
T3 sequence (whole entry): T1 sequence (O43614 whole entry)
In short: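 Fluo-3 AM-loaded cells expressing OX2R, intracellular Ca⁺⁺ fluorescence. […] For compounds with OX2R pKi above 6.3, pKB came from the orexin B EC50 and IC50s from antagonist dilutions, all on one 96-well plate.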

| SMILES | Selectivity (Homo sapiens) | Ki (Orexin receptor type 2) [nM] | Ki [1] [nM] | pKb [2] |
| --- | --- | --- | --- | --- |
| CC1(C)OC[C@H](NC(=O)Nc2ccc(Br)cc2Br)[C@H](c2ccccc2)O1 | 600 | 5.01 | 3160 | 7.9 |
| CC1(C)OC[C@H](/N=C(\S)Nc2ccccc2Br)[C@H](c2ccccc2)O1 | > 30 | 398 | > 10000 | – |
| CC1(C)OC[C@H](NC(=O)Cc2ccccc2Br)[C@H](c2ccccc2)O1 | > 7 | 1580 | > 10000 | – |
| Cc1ccc(NC(=O)N[C@H]2COC(C)(C)O[C@H]2c2ccccc2)c(C)c1 | > 70 | 126 | > 10000 | – |
| CC1(C)OC[C@H](NC(=O)Nc2cccc(Br)c2)[C@H](c2ccccc2)O1 | > 9 | 1000 | > 10000 | – |
| CC1(C)OC[C@H](NC(=O)Nc2ccccc2-c2cccc(Cl)c2)[C@H](c2ccccc2)O1 | 6 | 79.4 | 501 | – |
| CC1(C)OC[C@H](NC(=O)c2ccc(Cl)cc2Cl)[C@H](c2ccccc2)O1 | > 50 | 200 | > 10000 | – |
| Cc1cc(Br)ccc1NC(=O)N[C@H]1COC(C)(C)O[C@H]1c1ccccc1 | 200 | 39.8 | > 10000 | – |
| CC1(C)OC[C@H](NC(=O)Nc2ccc(Br)cc2Cl)[C@H](c2ccccc2)O1 | > 900 | 6.31 | > 5010 | – |
| CC1(C)OC[C@H](NC(=O)Nc2c(Cl)cccc2Cl)[C@H](c2ccccc2)O1 | > 2 | > 5010 | > 10000 | – |
| CC1(C)OC[C@H](NC(=O)Nc2cc(Cl)ccc2Cl)[C@H](c2ccccc2)O1 | > 80 | 63.1 | > 5010 | – |
| CC1(C)OC[C@H](NC(=O)Oc2ccccc2Cl)[C@H](c2ccccc2)O1 | > 6 | 1580 | > 10000 | – |
| Cc1ccc(Cl)c(NC(=O)N[C@H]2COC(C)(C)O[C@H]2c2ccccc2)c1 | > 80 | 63.1 | > 5010 | – |
| CC1(C)OC[C@H](NC(=O)Nc2ccccc2C(F)(F)F)[C@H](c2ccccc2)O1 | > 100 | 100 | > 10000 | – |
| Cc1ccc(/N=C(\NC#N)N[C@H]2COC(C)(C)O[C@H]2c2ccccc2)c(Br)c1 | > 8 | 1260 | > 10000 | – |
| CC1(C)OC[C@H](NC(=O)Nc2ccccc2-c2cccnc2)[C@H](c2ccccc2)O1 | > 20 | 316 | > 5010 | – |
| CC1(C)OC[C@H](NC(=O)Nc2ccc(Cl)cc2Cl)[C@H](c2ccccc2)O1 | 100 | 20 | 2510 | 7 |
| CC1(C)OC[C@H](NC(=O)Nc2ccccc2-c2ccccc2)[C@H](c2ccccc2)O1 | 4 | 100 | 501 | – |
| CC1(C)OC[C@H](NC(=O)Nc2ccc(Br)cc2)[C@H](c2ccccc2)O1 | > 40 | 251 | > 10000 | – |
| CC1(C)OC[C@H](/N=C(\S)Nc2ccc(Cl)cc2Cl)[C@H](c2ccccc2)O1 | > 50 | 200 | > 10000 | – |
| CC1(C)OC[C@H](NC(=O)Nc2ccccc2-c2ccccc2Cl)[C@H](c2ccccc2)O1 | 5 | 25.1 | 126 | – |

Second part, the compound after the results:

| Selectivity (Homo sapiens) | Ki (Orexin receptor type 2) [nM] | Ki [1] [nM] | pKb [2] | SMILES |
| --- | --- | --- | --- | --- |
| 20 | 50.1 | 1000 | – | CC1(C)OC[C@H](NC(=O)Nc2ccccc2-c2cccs2)[C@H](c2ccccc2)O1 |
| – | – | 2000 | 6.3 | CC1(C)OC[C@H](NC(=O)Nc2ccccc2Br)[C@H](c2ccccc2)O1 |
| > 20 | 501 | > 10000 | – | CC1(C)OC[C@H](NC(=O)Nc2ccccc2)[C@H](c2ccccc2)O1 |
| > 4 | 2510 | > 10000 | – | CC(C)c1ccccc1NC(=O)N[C@H]1COC(C)(C)O[C@H]1c1ccccc1 |
| > 20 | 398 | > 10000 | – | CC1(C)OC[C@H](NC(=O)Nc2ccccc2F)[C@H](c2ccccc2)O1 |
| > 100 | 79.4 | > 10000 | 6 | CC1(C)OC[C@H](NC(=O)Nc2ccccc2Cl)[C@H](c2ccccc2)O1 |
| > 70 | 79.4 | > 5010 | 6.5 | CC1(C)OC[C@H](NC(=O)Nc2ccccc2I)[C@H](c2ccccc2)O1 |
| 30 | 79.4 | 2000 | – | CC1(C)OC[C@H](NC(=O)Nc2ccccc2-c2ccsc2)[C@H](c2ccccc2)O1 |
| > 4 | 2510 | > 10000 | – | COc1ccccc1NC(=O)N[C@H]1COC(C)(C)O[C@H]1c1ccccc1 |
